Test results published in ChEMBL document CHEMBL1129282, “High-affinity partial agonist imidazo[1,5-a]quinoxaline amides, carbamates, and ureas at the gamma-aminobutyric acid A/benzodiazepine receptor complex” (J Med Chem, 1996).
Activity calls are given as the source filed them.

How the values were obtained:
[1] = species on record: Rattus norvegicus; assay: In vitro [36Cl]-uptake in rat cerebrocortical synaptoneurosomes; format: functional; set-up: unit not given here
Method in brief: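 Rat cerebrocortical synaptoneurosomes (1 mg protein) preincubated 5 min at 30 °C, then mixed with medium containing 0.2 µCi Na36Cl/mL, 118 mM NaCl, 5 mM KCl, 1.8 mM MgSO4, 20 mM Hepes/Tris pH 7.0, ± drug (methanol ≤0.4%). Uptake stopped after 5 s with ice-cold buffer, rapid filtration, four washes, radioactivity counted.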

[2] = target: T1, GABA-A receptor; alpha-1/beta-2/gamma-2 (Homo sapiens, UniProt P14867+P18507+P47870); assay: Displacement of [3H]flunitrazepam from GABA-A receptor alpha-1-beta-2-gamma-2 subunits expressed in Sf9 cells
T1 sequence (P14867 whole entry): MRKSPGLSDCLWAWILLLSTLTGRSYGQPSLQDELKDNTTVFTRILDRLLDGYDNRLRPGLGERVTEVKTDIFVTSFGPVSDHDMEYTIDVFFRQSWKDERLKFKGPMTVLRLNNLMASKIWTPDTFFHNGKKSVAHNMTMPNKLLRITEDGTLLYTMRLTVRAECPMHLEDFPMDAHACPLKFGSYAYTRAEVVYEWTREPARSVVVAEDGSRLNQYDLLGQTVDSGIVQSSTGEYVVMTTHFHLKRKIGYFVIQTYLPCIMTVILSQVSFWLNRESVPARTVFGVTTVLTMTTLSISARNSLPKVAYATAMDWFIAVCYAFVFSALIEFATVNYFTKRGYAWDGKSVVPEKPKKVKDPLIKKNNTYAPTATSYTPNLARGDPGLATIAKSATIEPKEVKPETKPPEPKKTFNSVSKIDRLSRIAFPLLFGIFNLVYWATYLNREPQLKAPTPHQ
T1 sequence (P47870 whole entry): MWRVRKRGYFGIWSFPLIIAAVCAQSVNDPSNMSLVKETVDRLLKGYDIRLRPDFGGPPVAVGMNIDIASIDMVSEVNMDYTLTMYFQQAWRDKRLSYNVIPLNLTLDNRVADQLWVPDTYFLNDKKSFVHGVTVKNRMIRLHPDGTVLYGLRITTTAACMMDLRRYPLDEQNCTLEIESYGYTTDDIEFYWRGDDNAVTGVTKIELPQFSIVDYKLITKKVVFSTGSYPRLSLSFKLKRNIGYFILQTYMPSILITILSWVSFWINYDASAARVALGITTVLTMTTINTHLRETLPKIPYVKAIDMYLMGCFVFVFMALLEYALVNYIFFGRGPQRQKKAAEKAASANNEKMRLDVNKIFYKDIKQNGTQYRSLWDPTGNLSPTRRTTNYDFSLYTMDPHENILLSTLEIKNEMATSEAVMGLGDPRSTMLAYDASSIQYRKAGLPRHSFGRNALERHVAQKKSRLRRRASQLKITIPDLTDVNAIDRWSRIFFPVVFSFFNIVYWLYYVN
T1 sequence (P18507 whole entry): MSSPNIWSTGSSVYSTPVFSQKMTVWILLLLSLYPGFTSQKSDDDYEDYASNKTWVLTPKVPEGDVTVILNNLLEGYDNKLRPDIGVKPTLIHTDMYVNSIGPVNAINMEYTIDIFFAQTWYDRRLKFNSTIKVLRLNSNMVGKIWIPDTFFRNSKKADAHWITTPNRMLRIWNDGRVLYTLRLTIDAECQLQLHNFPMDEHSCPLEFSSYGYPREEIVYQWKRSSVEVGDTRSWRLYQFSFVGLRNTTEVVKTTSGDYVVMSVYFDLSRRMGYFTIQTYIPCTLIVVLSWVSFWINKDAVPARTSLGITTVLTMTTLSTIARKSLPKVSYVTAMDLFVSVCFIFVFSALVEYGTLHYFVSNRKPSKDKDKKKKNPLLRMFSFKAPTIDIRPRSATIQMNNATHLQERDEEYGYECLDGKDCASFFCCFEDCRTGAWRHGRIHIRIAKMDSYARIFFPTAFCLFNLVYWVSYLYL
Method in brief: (§1)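 Membranes from Sf-9 cells infected (MOI 3) with baculoviruses for α1, α3 or α6 plus β2 and γ2 subunits, harvested 60 h postinfection. Binding in normal saline with 6 nM [3H]flunitrazepam (α1, α3) or [3H]Ro 15-4513 (α6), 50 µg membrane protein, varying test ligand. Incubated 60 min at 4 °C, filtered, scintillation counted.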

[3] = target: GABA-A receptor; anion channel; assay: Inhibition of [3H]flunitrazepam binding to GABA-A receptor of rat cortical membranes; format: cell membranes, Membrane
[4] = target: GABA-A receptor; anion channel (Rattus norvegicus) (UniProt O09028+P15431+P18506+P18508+P19969+P20236+P23574+P23576+P28471+P28473+P30191+P62813+P63079+P63138+Q91ZM7+Q9ES14); conditions: Brain, Brain membranes
[5] = target: GABA-A receptor alpha-1/beta-2/gamma-2 (Homo sapiens); assay: Binding affinity towards [3H]Fnz in alpha-1-beta-2-gamma-2 subtype was measured
[6] = target: T2, GABA A receptor alpha-6/beta-2/gamma-2 (Homo sapiens, UniProt P18507+P47870+Q16445); assay: Displacement of [3H]-Ro-15-4513 from GABA-A receptor alpha-6-beta-2-gamma-2 subunits expressed in Sf9 cells; method in brief: as §1
T2 sequence (Q16445 whole entry, one chain of several): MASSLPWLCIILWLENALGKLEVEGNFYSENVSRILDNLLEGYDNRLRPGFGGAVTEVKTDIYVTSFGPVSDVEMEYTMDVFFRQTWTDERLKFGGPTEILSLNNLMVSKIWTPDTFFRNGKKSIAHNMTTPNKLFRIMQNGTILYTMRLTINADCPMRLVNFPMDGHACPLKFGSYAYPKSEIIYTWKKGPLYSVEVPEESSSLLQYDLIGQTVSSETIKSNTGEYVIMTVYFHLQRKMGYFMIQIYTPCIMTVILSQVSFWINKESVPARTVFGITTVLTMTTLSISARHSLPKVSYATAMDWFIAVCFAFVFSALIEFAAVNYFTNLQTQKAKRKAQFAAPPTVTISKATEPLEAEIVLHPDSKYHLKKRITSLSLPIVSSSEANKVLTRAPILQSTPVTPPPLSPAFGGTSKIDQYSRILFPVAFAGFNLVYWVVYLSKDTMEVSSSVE

[7] = system: Rattus norvegicus; assay: Antagonistic activity against metrazole-induced clonic convulsions in rat after ip injection; format: functional
[8] = system: Mus musculus; assay: Acute electroshock physical dependence activity was evaluated; A=Active at 15 mg/Kg; format: functional, organism-based
[9] = system: Mus musculus; assay: Ethanol potentiation activity was measured as loss of traction response in male CF-1 mice after oral administration; format: functional
[10] = system: Mus musculus; assay: Ethanol potentiation activity was measured as loss of righting reflex in male CF-1 mice after oral administration; format: functional
[11] = target: T1, GABA-A receptor; alpha-1/beta-2/gamma-2; assay: (§2) Displacement of [3H]Flunitrazepam from GABA-A receptor alpha-1-beta-2-gamma-2 subunits expressed in Sf9 cells; set-up: species or system insect
Method in brief: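 Equilibrium competition binding on membranes from Sf-9 cells co-infected (MOI 3) with baculoviruses for α1, β2 and γ2 subunits, harvested 60 h postinfection. Assay in normal saline with 6 nM [3H]flunitrazepam, 50 µg membrane protein and varying test ligand concentrations. Incubated 60 min at 4 °C, filtered over glass fiber, washed four times with cold saline, then scintillation counted.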

[12] = target: T2, GABA A receptor alpha-6/beta-2/gamma-2; assay: Displacement of [3H]Ro-154513 from GABA-A receptor alpha-6-beta-2-gamma-2 subunits expressed in Sf9 cells; method in brief: as §1
[13] = system: Mus musculus; assay: In vivo antagonistic activity against benzodiazepine in mice; format: functional
Method in brief: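 Male CF-1 mice injected ip simultaneously with triazolam 1 mg/kg and test compound starting at […], in 0.25% aqueous methyl cellulose. Loss of traction scored 15 min later. Absence of triazolam effect indicated antagonism; lower doses at 0.5 log intervals then tested to establish ED50.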

[14] = species on record: Mus musculus; assay: Acute electroshock physical dependence activity was evaluated; IA=Inactive; format: functional, organism-based
Method in brief: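 Male CF-1 mice, 10/group, dosed sc twice daily (0800, and 1600 at twice the 0800 dose) for 3 days. 24 h after last dose, iv flumazenil 2.5 mg/kg in 5% aqueous N,N-dimethylacetamide. Electroshock seizure threshold (MA50) measured 5 min later versus saline-treated, flumazenil-injected controls. Compound scored active if threshold lowered beyond control interval.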

[15] = species on record: Mus musculus; assay: Ethanol potentiation was measured against LORR; format: functional
Method in brief: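 Male CF-1 mice given 7.5 mL/kg 50% aqueous ethanol orally with test compound sc simultaneously (in 0.25% aqueous methyl cellulose). After 30 min, scored for loss of traction (hindlimb placement on wire within 10 s) and loss of righting reflex (no righting within 10 s). Six mice/dose; active compounds retested at several doses for ED50.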

[16] = target: T3, GABA A receptor alpha-3/beta-2/gamma-2 (Homo sapiens, UniProt P18507+P34903+P47870); assay: Displacement of [3H]flunitrazepam from GABA-A receptor alpha-3-beta-2-gamma-2 subunits expressed in Sf9 cells; method in brief: as §1
T3 sequence (P47870 whole entry): T1 sequence (P47870 whole entry)
T3 sequence (P18507 whole entry): T1 sequence (P18507 whole entry)
T3 sequence (P34903 whole entry): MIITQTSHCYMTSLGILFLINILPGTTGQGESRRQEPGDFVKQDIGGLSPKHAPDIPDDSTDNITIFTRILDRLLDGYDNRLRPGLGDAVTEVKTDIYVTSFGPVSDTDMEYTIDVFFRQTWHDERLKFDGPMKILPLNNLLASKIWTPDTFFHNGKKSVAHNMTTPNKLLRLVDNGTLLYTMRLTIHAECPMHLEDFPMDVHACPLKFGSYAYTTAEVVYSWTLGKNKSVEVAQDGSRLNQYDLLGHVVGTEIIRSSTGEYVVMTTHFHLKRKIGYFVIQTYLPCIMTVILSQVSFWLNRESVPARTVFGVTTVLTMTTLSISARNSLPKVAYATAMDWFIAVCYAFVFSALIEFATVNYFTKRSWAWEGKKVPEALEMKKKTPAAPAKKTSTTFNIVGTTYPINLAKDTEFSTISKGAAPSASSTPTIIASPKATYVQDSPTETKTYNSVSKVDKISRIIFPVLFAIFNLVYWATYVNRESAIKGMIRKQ

[17] = target: T1, GABA-A receptor; alpha-1/beta-2/gamma-2; assay: as §2

Row | SMILES | 36Cl- uptake [1] | Ki [2] | Ki [3] | [35S] TBPS shift [4] | Ki [6] | ED50 [7] | ED50 [9] | also measured
1 | O=C(N1CCOCC1)N1Cc2c(-c3noc(C4CC4)n3)ncn2-c2ccc(Cl)cc21 | 1 | 0.22 nM | 2.3 nM | 0.71 |  |  |  | Ki [5]: 2 nM
2 | CN1C(=O)CN=C(c2ccccc2)c2cc(Cl)ccc21 [DIAZEPAM] | 1 |  |  |  | > 7000 nM | 0.5 mg/kg | 0.54 mg/kg | Activity [8]: Active; ED50 [10]: 0.86 mg/kg
3 | CCOC(=O)c1ncn2c1CN(C)C(=O)c1cc(N=[N+]=[N-])ccc1-2 [Ro-154513] |  |  |  |  |  |  |  | Ki [11]: 15 nM
4 | CC(=O)N1Cc2c(-c3noc(C4CC4)n3)ncn2-c2ccccc21 |  | 2.7 nM |  | 0.94 |  | 35 mg/kg |  | Ki [12]: 124 nM
5 | CC(C)n1c(=O)c2c(-c3noc(C4CC4)n3)ncn2c2ccccc21 [PANADIPLON] | 0.04 |  | 1.6 nM | 0.06 | 603 nM | 1.6 mg/kg | 6.6 mg/kg | ED50 [13]: 1.7 mg/kg; Activity [14]: inactive; ED50 [15]: > 30 mg/kg; Ki [16]: 5.7 nM; Ki [17]: 3.5 nM
